# Measured values reported in ChEMBL document CHEMBL3779840, “Discovery of 2-((3-Amino-4-methylphenyl)amino)-N-(2-methyl-5-(3-(trifluoromethyl)benzamido)phenyl)-4-(methylamino)pyrimidine-5-carboxamide (CHMFL-ABL-053) as a Potent, Selective, and Orally Available BCR-ABL/SRC/p38 Kinase Inhibitor for Chronic Myeloid Leukemia” (J Med Chem, 2016).
# Active and inactive are the calls of the source. No cut-off for these calls is given here.
# Legend:
# [1] = system: KU812 cell line; test: Induction of apoptosis in human KU812 cells assessed as increase in cleaved PARP level at 100 nM after 24 hrs by immunoblotting method; format: functional, cell-based
# [2] = target: Discoidin domain-containing receptor 2 (Homo sapiens, UniProt Q16832); test: Inhibition of recombinant human GST-tagged DDR2 expressed in Baculovirus expression system
# How it was run: (§1)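 IC50 values were determined with the Invitrogen SelectScreen biochemical kinase assay.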
# [3] = target: T1, Bcr/Abl fusion protein (Homo sapiens) (UniProt P00519+P11274); test: Inhibition of BCR/ABL autophosphorylation at Y245 site in human MEG01 cells at 300 nM after 1 hr by immunoblotting method; format: cell-based; details: MEG-01
# How it was run: (§2)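 KU812, K562 and MEG-01 cells were exposed to compound at the indicated concentrations for 1 h. Whole-cell lysates were then analysed by Western blot for phosphorylated signaling proteins.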
# [4] = system: K562; test: Induction of apoptosis in human K562 cells assessed as increase in cleaved caspase3 level at 100 nM after 48 hrs by immunoblotting method; format: functional, cell-based
# [5] = Mean residence time (0 to infinity) in Sprague-Dawley rat at 10 mg/kg, po; format: ADME, organism-based; details: in vivo
# [6] = target: T1, Bcr/Abl fusion protein (Homo sapiens); details: BaF3
# [7] = target: T1, Bcr/Abl fusion protein (Homo sapiens); test: Inhibition of BCR/ABL in human KU812 cells assessed as downregulation of Stat5 phosphorylation at […] site after 1 hr by immunoblotting method; format: cell-based; how it was run: as §2
# [8] = system: BaF3; details: Homo sapiens
# [9] = target: T1, Bcr/Abl fusion protein (Homo sapiens); test: Inhibition of BCR/ABL in human MEG01 cells assessed as downregulation of Stat5 phosphorylation at […] site after 1 hr by immunoblotting method; format: cell-based; details: MEG-01; how it was run: as §2
# [10] = target: Tyrosine-protein kinase Lck (Homo sapiens) (UniProt P06239); test: Inhibition of partial length human wild type LCK expressed in bacterial expression system assessed as residual activity at 1 uM relative to control
# [11] = target: T2, Proto-oncogene tyrosine-protein kinase Src (Homo sapiens, UniProt P12931); details: BaF3
# [12] = system: K562; test: Antiproliferative activity against human K562 cells assessed as cell viability after 72 hrs by CellTiter-Glo or CCK-8 assay; format: functional; details: K562, 72 h
# [13] = target: Transcription factor ETV6/Tyrosine-protein kinase ABL1 (Homo sapiens) (UniProt P00519+P41212); details: BaF3
# [14] = system: BaF3; details: Homo sapiens; remark: listed apart in the source
# [15] = system: MEG-01; test: Induction of cell cycle arrest in human MEG01 cells assessed as accumulation at G0/G1-phase after 12 hrs by propidium iodide/RNase staining based flow cytometry; format: functional
# [16] = AUC(0 to t) in Sprague-Dawley rat at 1 mg/kg, iv; format: ADME, organism-based; details: in vivo
# [17] = system: MEG-01; test: Induction of apoptosis in human MEG01 cells assessed as increase in cleaved PARP level at 100 nM after 48 hrs by immunoblotting method; format: functional, cell-based
# [18] = target: T2, Proto-oncogene tyrosine-protein kinase Src; test: Inhibition of SRC phosphorylation in human KU812 cells at 0.01 to 3 uM after 1 hr by immunoblotting method; format: cell-based
# How it was run: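 Cells were treated for 1 h at the indicated concentrations. Whole-cell lysates were then analysed by Western blot for phosphorylation of signalling proteins in the BCR-ABL pathway.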
# [19] = system: MEG-01; test: Induction of apoptosis in human MEG01 cells assessed as increase in cleaved caspase3 level at 100 nM after 48 hrs by immunoblotting method; format: functional, cell-based
# [20] = target: T1, Bcr/Abl fusion protein (Homo sapiens); test: Inhibition of BCR/ABL in human KU812 cells assessed as downregulation of CrkL phosphorylation at […] site after 1 hr by immunoblotting method; format: cell-based; how it was run: as §2
# [21] = Apparent volume of distribution in Sprague-Dawley rat at 1 mg/kg, iv; format: ADME, organism-based; details: in vivo, read-out: Vd(app)
# [22] = system: MV4-11; test: Antiproliferative activity against human MV4-11 cells assessed as cell viability after 72 hrs by CellTiter-Glo or CCK-8 assay; format: functional; details: MV4-11, 72 h
# [23] = system: K562; test: Antitumor activity against human K562 cells xenografted in nu/nu mouse assessed as tumor growth inhibition at 50 mg/kg/day, qd administered through oral gavage measured after 16 days; format: functional; details: 384 h, read-out: TGI
# How it was run: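 Female nu/nu mice bore established K562 xenografts and received daily oral dosing at 25.0 or 50.0 mg/kg/d, or vehicle, starting when tumors reached 200 to 400 mm3, for 16 days. Groups had 5 animals; data are mean ± SEM. Tumor size and body weight were normalized to initial values, and final tumor weight was recorded. Tumor tissue was stained with HE, Ki-67 and TUNEL.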
# [24] = system: KU812 cell line; test: Induction of apoptosis in human KU812 cells assessed as increase in cleaved caspase3 level at 100 nM after 24 hrs by immunoblotting method; format: functional, cell-based
# [25] = target: T3, Epithelial discoidin domain-containing receptor 1 (Homo sapiens, UniProt Q08345); test: Inhibition of partial length human wild type DDR1 expressed in bacterial expression system assessed as residual activity at 1 uM relative to control
# [26] = target: Tyrosine-protein kinase ABL1 (Homo sapiens, UniProt P00519); test: Inhibition of full length recombinant human ABL1 expressed in Baculovirus expression system; how it was run: as §1
# [27] = target: T1, Bcr/Abl fusion protein (Homo sapiens); test: Inhibition of BCR/ABL in human K562 cells assessed as downregulation of CrkL phosphorylation at […] site after 1 hr by immunoblotting method; format: cell-based; how it was run: as §2
# [28] = system: K562; test: Induction of apoptosis in human K562 cells assessed as increase in cleaved PARP level at 100 nM after 48 hrs by immunoblotting method; format: functional, cell-based
# [29] = Tmax in Sprague-Dawley rat at 1 mg/kg, iv; format: ADME, organism-based; details: in vivo
# [30] = Half life in Sprague-Dawley rat at 1 mg/kg, iv; format: ADME, organism-based; details: in vivo
# [31] = system: Mus musculus; test: Toxicity in nu/nu mouse xenografted with K562 cells assessed as mortality at 25 and 50 mg/kg/day, qd administered through oral gavage for 16 days measured every day during compound dosing; format: organism-based; details: in vivo, 384 h
# How it was run: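 Female nu/nu mice carrying established K562 xenografts received oral treatment once daily at 25.0 or 50.0 mg/kg/d, or vehicle, starting when tumours reached 200 to 400 mm3. There were 5 animals per group and dosing lasted 16 days. Body weight was expressed relative to initial weight (set as 100%), and mortality was recorded. Data are given as mean ± SEM.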
# [32] = Half life in Sprague-Dawley rat at 10 mg/kg, po; format: ADME, organism-based; details: in vivo
# [33] = target: Tyrosine-protein kinase Blk (Homo sapiens) (UniProt P51451); test: Inhibition of partial length human wild type BLK expressed in bacterial expression system assessed as residual activity at 1 uM relative to control
# [34] = target: T1, Bcr/Abl fusion protein (Homo sapiens); test: Inhibition of BCR/ABL in human KU812 cells assessed as downregulation of ERK phosphorylation at Thr202/Tyr204 site after 1 hr by immunoblotting method; format: cell-based; how it was run: as §2
# [35] = target: T3, Epithelial discoidin domain-containing receptor 1; test: Inhibition of GST-tagged human DDR1 (440 to 876 residues) expressed in Baculovirus expression system
# T1 sequence (P00519 whole entry, looked up, the tested form may be a part): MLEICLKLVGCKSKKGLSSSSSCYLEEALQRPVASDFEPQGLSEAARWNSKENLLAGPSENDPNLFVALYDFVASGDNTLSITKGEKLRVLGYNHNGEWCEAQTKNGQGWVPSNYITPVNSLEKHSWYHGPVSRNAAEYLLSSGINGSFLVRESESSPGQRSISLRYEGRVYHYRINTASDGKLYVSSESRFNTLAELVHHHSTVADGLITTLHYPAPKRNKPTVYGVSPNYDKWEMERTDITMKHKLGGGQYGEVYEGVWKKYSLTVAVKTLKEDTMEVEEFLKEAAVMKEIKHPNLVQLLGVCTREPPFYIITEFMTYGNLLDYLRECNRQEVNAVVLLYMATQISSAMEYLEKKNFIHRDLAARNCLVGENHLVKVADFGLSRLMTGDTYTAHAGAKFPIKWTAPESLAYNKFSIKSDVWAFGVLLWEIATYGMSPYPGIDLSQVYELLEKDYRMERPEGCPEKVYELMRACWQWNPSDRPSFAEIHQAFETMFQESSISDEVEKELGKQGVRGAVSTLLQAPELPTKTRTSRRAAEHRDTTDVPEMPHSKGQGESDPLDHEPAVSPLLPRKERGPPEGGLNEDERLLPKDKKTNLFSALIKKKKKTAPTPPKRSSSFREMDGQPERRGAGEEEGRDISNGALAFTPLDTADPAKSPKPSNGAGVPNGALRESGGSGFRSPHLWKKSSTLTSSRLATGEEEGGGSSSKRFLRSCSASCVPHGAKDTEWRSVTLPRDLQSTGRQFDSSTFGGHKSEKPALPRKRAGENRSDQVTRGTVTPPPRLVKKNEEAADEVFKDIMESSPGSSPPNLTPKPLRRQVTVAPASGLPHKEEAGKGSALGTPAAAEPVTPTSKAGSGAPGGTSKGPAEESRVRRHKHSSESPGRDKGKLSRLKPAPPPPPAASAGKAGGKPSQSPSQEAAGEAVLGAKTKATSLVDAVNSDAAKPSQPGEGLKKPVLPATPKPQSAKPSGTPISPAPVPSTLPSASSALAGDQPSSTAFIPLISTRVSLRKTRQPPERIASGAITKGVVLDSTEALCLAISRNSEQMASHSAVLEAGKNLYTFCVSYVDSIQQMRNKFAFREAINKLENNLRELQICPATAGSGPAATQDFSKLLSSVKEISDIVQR
# T1 sequence (P11274 whole entry, looked up, the tested form may be a part): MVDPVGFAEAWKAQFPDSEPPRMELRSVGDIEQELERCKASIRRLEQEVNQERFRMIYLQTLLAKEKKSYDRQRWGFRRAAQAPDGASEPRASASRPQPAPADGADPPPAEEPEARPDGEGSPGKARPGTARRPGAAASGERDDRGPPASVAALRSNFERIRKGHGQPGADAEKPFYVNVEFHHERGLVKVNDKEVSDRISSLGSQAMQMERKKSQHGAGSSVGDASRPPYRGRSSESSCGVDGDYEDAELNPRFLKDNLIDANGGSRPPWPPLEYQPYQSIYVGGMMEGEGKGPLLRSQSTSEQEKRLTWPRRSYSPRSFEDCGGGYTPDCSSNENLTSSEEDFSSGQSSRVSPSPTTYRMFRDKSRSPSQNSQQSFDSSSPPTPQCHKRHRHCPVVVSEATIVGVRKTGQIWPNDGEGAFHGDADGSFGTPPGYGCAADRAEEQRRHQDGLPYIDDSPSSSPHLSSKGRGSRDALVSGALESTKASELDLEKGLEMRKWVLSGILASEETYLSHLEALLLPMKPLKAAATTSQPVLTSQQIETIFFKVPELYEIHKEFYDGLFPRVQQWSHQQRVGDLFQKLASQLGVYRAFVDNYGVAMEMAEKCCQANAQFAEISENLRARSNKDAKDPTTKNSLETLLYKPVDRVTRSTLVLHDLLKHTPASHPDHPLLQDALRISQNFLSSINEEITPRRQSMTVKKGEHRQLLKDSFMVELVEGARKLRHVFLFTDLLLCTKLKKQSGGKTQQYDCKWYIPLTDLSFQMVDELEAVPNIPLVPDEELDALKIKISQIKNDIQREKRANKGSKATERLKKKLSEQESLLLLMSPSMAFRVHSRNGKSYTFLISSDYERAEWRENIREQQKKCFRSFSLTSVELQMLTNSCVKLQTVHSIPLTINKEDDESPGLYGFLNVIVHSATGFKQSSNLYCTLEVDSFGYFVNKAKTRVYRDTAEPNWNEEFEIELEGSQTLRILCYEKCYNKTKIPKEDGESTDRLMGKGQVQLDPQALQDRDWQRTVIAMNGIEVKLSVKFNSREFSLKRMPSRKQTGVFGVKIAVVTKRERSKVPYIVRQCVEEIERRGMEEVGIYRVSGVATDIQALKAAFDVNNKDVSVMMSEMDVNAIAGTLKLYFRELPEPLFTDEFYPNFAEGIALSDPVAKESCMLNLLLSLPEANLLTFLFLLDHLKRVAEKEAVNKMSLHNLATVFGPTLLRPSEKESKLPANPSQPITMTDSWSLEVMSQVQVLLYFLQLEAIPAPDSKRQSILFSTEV
# T2 sequence (P12931 2-536 limits assumed): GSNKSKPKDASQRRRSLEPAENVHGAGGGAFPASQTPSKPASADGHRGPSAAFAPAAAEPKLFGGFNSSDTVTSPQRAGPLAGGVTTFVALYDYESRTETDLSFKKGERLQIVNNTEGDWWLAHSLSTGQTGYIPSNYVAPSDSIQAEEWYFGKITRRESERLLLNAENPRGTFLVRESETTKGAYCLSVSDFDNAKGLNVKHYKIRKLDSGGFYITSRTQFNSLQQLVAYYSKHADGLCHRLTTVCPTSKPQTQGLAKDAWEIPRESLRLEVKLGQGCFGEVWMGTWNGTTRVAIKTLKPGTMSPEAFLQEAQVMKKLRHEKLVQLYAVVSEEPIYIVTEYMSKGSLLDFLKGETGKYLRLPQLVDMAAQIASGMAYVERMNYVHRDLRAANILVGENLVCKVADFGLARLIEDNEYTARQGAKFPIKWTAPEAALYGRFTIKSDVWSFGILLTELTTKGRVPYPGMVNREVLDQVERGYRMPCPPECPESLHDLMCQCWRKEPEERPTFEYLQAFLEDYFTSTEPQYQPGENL
# T3 sequence (Q08345 whole entry, the tested form may be a part): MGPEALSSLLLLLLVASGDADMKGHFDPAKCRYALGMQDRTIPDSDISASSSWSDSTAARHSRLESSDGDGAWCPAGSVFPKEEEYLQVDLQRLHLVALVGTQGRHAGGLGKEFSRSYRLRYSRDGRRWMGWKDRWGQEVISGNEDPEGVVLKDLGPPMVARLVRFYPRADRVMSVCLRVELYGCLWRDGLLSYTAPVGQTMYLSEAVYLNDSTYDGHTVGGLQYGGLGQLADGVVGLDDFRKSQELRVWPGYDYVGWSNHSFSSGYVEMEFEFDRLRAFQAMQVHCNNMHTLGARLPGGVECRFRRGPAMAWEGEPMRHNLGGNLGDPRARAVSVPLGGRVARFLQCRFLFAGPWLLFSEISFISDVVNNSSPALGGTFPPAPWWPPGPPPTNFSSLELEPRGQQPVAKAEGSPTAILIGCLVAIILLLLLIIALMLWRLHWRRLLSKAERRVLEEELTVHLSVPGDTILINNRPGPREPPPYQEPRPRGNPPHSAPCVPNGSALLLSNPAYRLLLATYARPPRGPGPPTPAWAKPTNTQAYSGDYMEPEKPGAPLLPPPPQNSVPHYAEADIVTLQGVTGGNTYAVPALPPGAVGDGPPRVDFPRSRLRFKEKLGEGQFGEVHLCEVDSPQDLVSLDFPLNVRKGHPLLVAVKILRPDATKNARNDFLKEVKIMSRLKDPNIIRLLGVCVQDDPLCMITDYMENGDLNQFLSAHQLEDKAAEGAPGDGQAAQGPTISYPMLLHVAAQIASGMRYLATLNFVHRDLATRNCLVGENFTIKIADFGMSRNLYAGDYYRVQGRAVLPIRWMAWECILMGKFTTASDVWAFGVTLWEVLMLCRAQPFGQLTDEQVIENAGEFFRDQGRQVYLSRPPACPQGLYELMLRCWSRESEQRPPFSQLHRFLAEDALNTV
# Discoidin domain-containing receptor 2, sequence (Q16832 whole entry, the tested form may be a part): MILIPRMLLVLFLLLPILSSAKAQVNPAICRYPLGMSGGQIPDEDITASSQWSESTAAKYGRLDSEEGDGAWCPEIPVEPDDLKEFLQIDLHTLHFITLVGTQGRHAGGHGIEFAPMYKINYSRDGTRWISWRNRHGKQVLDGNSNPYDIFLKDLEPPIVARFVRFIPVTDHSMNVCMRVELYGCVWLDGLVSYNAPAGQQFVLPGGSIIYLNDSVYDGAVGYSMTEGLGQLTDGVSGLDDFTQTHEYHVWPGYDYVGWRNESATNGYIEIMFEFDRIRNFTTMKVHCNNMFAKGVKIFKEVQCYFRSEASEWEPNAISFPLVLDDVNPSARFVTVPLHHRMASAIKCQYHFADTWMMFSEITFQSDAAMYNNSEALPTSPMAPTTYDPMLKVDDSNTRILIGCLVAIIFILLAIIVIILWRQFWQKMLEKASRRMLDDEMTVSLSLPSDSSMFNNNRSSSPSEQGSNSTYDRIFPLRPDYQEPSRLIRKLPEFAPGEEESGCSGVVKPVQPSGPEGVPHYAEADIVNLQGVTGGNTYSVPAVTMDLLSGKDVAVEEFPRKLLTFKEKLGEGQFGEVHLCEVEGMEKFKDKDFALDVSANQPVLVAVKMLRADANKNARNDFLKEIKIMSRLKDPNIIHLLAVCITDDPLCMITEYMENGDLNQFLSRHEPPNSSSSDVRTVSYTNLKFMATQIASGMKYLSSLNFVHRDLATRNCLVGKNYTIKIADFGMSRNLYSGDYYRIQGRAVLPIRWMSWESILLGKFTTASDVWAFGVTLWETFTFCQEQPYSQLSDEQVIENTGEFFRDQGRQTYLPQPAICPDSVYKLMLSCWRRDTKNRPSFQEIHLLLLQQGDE
# Tyrosine-protein kinase ABL1, sequence (P00519 whole entry, the tested form may be a part): as the sequence (P00519 whole entry, looked up, the tested form may be a part) above
compound,measurement,setting,value
CNc1nc(Nc2ccc(C)c(N)c2)ncc1C(=O)Nc1cc(NC(=O)c2cccc(C(F)(F)F)c2)ccc1C,Activity,[1],Active
same,IC50,[2],457 nM
same,inhibition,[3],Active
same,Activity,[4],Active
same,MRT inf,[5],5.51 h
same,GI50,[6],440 nM
same,inhibition,[7],Dose-dependent effect
same,GI50,[8],313 nM
same,inhibition,[9],Dose-dependent effect
same,Activity,[10],0.3%
same,GI50,[11],200 nM
same,GI50,[12],14 nM
same,GI50,[13],53 nM
same,GI50,[14],73 nM
same,Activity,[15],Dose-dependent effect
same,AUC(0-t),[16],636 ng·h/mL
same,Activity,[17],Active
same,inhibition,[18],inactive
same,Activity,[19],Active
same,inhibition,[20],Dose-dependent effect
same,Vd,[21],6.03 L/kg
same,GI50,[22],8000 nM
same,inhibition in vivo at 50 mg/kg/day,[23],48.3%
same,Activity,[24],Active
same,Activity,[25],0%
same,IC50,[26],70 nM
same,inhibition,[27],Dose-dependent effect
same,Activity,[28],Active
same,Tmax,[29],1.2 min
same,half-life,[30],2.82 h
same,Activity,[31],Non-toxic
same,half-life,[32],4.33 h
same,Activity,[33],0.55%
same,inhibition,[34],Dose-dependent effect
same,IC50,[35],292 nM
